Reference: ChEMBL document CHEMBL3351942, “Rexinoids isolated from Sophora tonkinensis with a gene expression profile distinct from the synthetic rexinoid bexarotene” (J Nat Prod, 2014)
Activity calls are given as the source filed them. No cut-off for these calls is given here.

Tests used:
[1] = target: T1, Peroxisome proliferator-activated receptor delta (Mus musculus) (UniProt P35396); assay: Activation of PPARdelta in mouse C2C12 cells assessed as induction of FABP3 mRNA expression at 10 uM after 24 hrs by quantitative RT-PCR analysis; type: cell-based
T1 sequence (whole entry): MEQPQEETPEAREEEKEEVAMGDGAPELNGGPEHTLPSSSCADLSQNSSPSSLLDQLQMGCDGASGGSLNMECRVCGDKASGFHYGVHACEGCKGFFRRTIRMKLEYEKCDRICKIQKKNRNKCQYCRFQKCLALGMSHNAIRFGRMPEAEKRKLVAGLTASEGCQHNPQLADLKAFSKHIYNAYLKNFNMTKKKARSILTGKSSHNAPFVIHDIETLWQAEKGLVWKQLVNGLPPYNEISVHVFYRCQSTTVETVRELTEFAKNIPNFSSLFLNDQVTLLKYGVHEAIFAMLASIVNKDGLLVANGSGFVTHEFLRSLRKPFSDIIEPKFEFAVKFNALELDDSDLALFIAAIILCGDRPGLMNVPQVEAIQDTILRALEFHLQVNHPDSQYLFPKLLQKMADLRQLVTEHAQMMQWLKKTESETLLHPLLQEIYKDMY
Outline: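 Differentiated C2C12 myotubes (2% horse serum, 5 days) exposed 24 h with or without PPARδ agonist GW501516 (1 μM). mRNA quantified by SYBR green real-time RT-PCR, normalized to β-actin by delta-delta Ct, and expressed as fold induction vs vehicle; means ± SD of four determinants from one of two independent experiments; one-way ANOVA with Bonferroni.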

[2] = Activation of LXR in mouse C2C12 cells assessed as induction of ABCA1 mRNA expression at 10 uM after 24 hrs in presence of T0901317 by quantitative RT-PCR analysis; type: cell-based
Outline: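 C2C12 myoblasts grown in DMEM/10% FBS, differentiated at confluence in 2% horse serum, medium changed every other day for 5 days; myotubes treated 24 h with or without T0901317 (1 μM). Total RNA, DNase-treated, oligo(dT) RT from 0.5 μg, SYBR green qPCR; normalized to β-actin (delta-delta Ct), fold over vehicle; mean ± SD of four determinants, one of two experiments.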

[3] = target: T2, Retinoic acid receptor RXR-alpha (Homo sapiens) (UniProt P19793); assay: Binding affinity to RXRalpha (unknown origin) by receptor-SRC1 cofactor complex formation assay
T2 sequence (whole entry): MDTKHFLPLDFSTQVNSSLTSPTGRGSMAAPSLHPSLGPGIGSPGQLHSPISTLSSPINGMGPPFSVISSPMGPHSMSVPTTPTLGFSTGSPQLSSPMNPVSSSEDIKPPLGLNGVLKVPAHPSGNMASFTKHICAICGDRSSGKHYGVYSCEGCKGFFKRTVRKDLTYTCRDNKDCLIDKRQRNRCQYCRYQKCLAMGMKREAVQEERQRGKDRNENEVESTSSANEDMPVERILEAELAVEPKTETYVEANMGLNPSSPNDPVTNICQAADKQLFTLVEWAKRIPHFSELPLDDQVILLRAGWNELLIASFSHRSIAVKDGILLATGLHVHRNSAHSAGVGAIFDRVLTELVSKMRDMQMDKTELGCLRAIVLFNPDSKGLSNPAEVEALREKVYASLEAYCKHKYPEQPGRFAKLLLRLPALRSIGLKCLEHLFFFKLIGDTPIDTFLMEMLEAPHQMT
Outline: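 Ligand-dependent binding of RXR isotype to coactivator SRC-1 in an NR cofactor kit, detected with HRP-conjugated anti-RXR antibody at OD450. The full agonist CD3254 defined 100% and vehicle 0%. Efficacy was taken as maximum B/Bmax% and potency as EC50.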

Homo sapiens [4] = species on record: Homo sapiens; assay: Activation of RXR/VDR heterodimer in human hepatoma cells assessed as increase in CYP24A1 mRNA level at 10 uM by quantitative RT-PCR analysis; type: cell-based
Outline: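 HLE hepatoma cells treated 24 h with or without VD3 (0.1 μM); CYP24A1 mRNA by SYBR green qRT-PCR normalized to β-actin (delta-delta Ct), fold over vehicle; means ± SD of three determinants, representative of three experiments.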

C2C12 = assay: Induction of HMOX-1 mRNA level in mouse C2C12 cells at 10 uM after 24 hrs by quantitative RT-PCR analysis; type: functional, cell-based
Outline: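 C2C12 myoblasts were differentiated in 2% horse serum, with medium changed every other day for 5 days. The myotubes were then exposed to compound at 10 μM for 24 h. mRNA was measured by SYBR green qRT-PCR from 0.5 μg total RNA, normalized to β-actin (ΔΔCt), and expressed as fold of vehicle. Four determinants, representative of two experiments.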

[5] = target: T3, Peroxisome proliferator-activated receptor gamma (Homo sapiens) (UniProt P37231); assay: Activation of PPARgamma (unknown origin) by receptor-CBP cofactor complex formation assay
T3 sequence (whole entry): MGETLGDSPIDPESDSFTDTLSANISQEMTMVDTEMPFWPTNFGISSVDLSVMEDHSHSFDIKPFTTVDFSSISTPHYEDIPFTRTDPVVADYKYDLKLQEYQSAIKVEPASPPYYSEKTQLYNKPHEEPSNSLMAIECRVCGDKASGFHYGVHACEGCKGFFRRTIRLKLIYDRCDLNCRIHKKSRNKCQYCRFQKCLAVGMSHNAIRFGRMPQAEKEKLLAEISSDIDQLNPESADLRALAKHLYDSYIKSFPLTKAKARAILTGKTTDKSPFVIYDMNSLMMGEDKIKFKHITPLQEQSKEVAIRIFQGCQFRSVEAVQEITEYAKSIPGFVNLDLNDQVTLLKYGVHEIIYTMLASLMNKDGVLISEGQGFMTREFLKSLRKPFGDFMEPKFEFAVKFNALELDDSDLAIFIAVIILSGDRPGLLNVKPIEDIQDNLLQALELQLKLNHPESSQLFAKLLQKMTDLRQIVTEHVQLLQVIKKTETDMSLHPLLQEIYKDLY
Outline: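 Cell-free cofactor recruitment ELISA: ligand-dependent binding of PPAR isotypes to CBP, detected by HRP-conjugated anti-PPAR antibody at OD450. Full agonists GW7647 (α), GW1929 (γ), GW501516 (δ) define 100%, vehicle 0%; efficacy as maximum B/Bmax% and potency as EC50.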

Homo sapiens [6] = species on record: Homo sapiens; assay: Activation of PPARgamma/RXR heterodimer in human hepatoma cells assessed as potentiation of rosiglitazone-induced increase in ANGPTL4 mRNA level at 10 uM by quantitative RT-PCR analysis; type: cell-based
Outline: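 HLE human hepatoma cells (DMEM, 10% FBS, 37 °C, 5% CO2) treated with or without rosiglitazone; ANGPTL4 mRNA by SYBR green qRT-PCR, β-actin-normalized delta-delta Ct, fold vs vehicle; means ± SD of three determinants, representative of three experiments.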

Activity [1]: Active
Activity [3]: inactive
Activity [5]: inactive
Structure (SMILES): CC(C)=CCc1cc([C@@H]2CC(=O)c3ccc(O)c(CC=C(C)C)c3O2)cc2c1OC(C(C)(C)O)C2 (some centres not stated)
Activity [2]: Active
Activity (Homo sapiens [4]): Active
Activity (C2C12): Active
Activity (Homo sapiens [6]): Active
